Assay results as given in ChEMBL document CHEMBL1138885, “Further structural exploration of trisubstituted asymmetric pyran derivatives (2S,4R,5R)-2-benzhydryl-5-benzylamino-tetrahydropyran-4-ol and their corresponding disubstituted (3S,6S) pyran derivatives: a proposed pharmacophore model for high-affinity interaction with the dopamine, serotonin, and …” (J Med Chem, 2006).

Tests used:
Type in all cases: tissue-based
[1] = target: T1, Sodium-dependent dopamine transporter (Rattus norvegicus, UniProt P23977); assay: Inhibition of [3H]WIN-35428 binding to rat striatum DAT
T1 sequence (P23977 whole entry): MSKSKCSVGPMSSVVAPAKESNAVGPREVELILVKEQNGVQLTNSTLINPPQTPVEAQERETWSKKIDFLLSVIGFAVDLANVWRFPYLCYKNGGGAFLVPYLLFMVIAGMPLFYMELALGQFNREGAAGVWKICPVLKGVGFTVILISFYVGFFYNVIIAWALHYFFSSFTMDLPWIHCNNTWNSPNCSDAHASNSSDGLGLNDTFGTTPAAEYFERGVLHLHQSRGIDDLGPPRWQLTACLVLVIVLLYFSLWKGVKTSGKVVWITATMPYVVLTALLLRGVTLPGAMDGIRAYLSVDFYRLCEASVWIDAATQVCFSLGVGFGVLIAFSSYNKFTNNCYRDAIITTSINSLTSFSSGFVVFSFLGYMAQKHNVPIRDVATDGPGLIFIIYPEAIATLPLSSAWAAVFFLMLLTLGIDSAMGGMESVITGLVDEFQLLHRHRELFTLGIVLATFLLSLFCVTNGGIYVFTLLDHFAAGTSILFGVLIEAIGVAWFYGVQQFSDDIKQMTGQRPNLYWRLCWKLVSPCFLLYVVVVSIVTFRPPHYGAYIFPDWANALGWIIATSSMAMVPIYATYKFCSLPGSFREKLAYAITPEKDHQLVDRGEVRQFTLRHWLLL
How it was run: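 DAT radioligand binding with nonspecific binding defined by cocaine. Compounds dissolved in DMSO, diluted in 10% (v/v) DMSO, final 0.5% DMSO. At least five concentrations, each in triplicate, spaced evenly around the IC50.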

[2] = target: T1, Sodium-dependent dopamine transporter; assay: Inhibition of DAT-mediated [3H]DA uptake in rat striatum
How it was run: (§1)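 [3H]DA, [3H]5-HT or [3H]NE accumulation measured; SERT and NET uptake in rat cerebral cortex. Nonspecific uptake defined with cocaine (DAT), citalopram (SERT) or desipramine (NET). Three to eight independent experiments in triplicate, mean ± SEM.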

[3] = target: Sodium-dependent serotonin transporter (Rattus norvegicus, UniProt P31652); assay: Inhibition of SERT-mediated [3H]5-HT uptake in rat cerebral cortex; how it was run: as §1
Chain of Sodium-dependent serotonin transporter (P31652 whole entry): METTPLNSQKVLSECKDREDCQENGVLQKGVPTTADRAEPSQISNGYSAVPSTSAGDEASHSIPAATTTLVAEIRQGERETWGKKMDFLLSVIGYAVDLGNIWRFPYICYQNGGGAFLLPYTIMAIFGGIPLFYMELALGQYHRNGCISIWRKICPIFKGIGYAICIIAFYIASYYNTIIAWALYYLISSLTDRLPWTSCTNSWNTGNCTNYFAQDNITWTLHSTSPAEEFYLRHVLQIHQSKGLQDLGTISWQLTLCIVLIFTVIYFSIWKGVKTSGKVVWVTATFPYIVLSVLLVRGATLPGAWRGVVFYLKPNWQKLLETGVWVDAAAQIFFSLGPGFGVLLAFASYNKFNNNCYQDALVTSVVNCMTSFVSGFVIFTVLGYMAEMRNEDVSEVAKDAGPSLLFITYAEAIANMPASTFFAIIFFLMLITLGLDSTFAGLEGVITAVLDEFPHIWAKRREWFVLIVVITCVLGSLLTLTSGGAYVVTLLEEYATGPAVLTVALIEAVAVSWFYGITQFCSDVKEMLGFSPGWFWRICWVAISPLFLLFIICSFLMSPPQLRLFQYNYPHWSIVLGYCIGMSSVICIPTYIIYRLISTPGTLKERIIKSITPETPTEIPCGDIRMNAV

[4] = target: Norepinephrine transporter (Rattus norvegicus, UniProt Q9WTR4); assay: Inhibition of NET-mediated [3H]NE uptake in rat cerebral cortex; how it was run: as §1
Chain of Norepinephrine transporter (Q9WTR4 whole entry): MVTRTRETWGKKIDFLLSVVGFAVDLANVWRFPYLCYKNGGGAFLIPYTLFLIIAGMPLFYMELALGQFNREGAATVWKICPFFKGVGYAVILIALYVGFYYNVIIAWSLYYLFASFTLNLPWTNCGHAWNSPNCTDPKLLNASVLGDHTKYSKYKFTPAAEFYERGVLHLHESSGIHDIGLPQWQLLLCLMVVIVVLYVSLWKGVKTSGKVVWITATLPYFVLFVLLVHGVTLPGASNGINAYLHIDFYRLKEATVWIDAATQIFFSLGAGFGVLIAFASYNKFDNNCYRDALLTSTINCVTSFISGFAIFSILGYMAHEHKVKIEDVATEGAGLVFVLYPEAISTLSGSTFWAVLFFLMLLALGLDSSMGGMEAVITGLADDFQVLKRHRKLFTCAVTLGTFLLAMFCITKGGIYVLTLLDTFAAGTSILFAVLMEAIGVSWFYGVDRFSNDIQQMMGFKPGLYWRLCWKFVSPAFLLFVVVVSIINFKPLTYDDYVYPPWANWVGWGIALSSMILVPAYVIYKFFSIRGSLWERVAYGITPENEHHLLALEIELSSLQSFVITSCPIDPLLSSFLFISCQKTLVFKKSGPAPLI

| Structure (SMILES) | Ki [1] [nM] | Ki [2] [nM] | Ki [3] [nM] | Ki [4] [nM] |
| --- | --- | --- | --- | --- |
| c1ccc(C(c2ccccc2)[C@@H]2CC[C@H](NCc3ccc4[nH]ccc4c3)CO2)cc1 | 338 | 214 | 14.5 | 6.56 |
| O=[N+]([O-])c1ccc(CN[C@@H]2CC[C@H](C(c3ccccc3)c3ccccc3)OC2)cc1 | 64.6 | 59.9 |  |  |
| Oc1ccc(CN[C@@H]2CC[C@H](C(c3ccccc3)c3ccccc3)OC2)cc1 | 114 | 67.4 | 187 |  |
| Oc1ccc(CN[C@H]2CC[C@@H](C(c3ccccc3)c3ccccc3)OC2)cc1 | 226 | 85 | 37.7 |  |
| O=[N+]([O-])c1ccc(CN[C@H]2CC[C@@H](C(c3ccccc3)c3ccccc3)OC2)cc1 | 38.4 | 34.6 |  |  |
| O[C@@H]1C[C@@H](C(c2ccccc2)c2ccccc2)OC[C@H]1NCc1ccccc1 | 1500 | 446 | 707 |  |
| c1ccc(C(c2ccccc2)[C@H]2CC[C@@H](NCc3ccc4[nH]ccc4c3)CO2)cc1 | 467 | 142 | 11.8 | 15.6 |

The remaining lines, values ahead:

| Ki [1] [nM] | Ki [2] [nM] | Ki [3] [nM] | Ki [4] [nM] | Structure (SMILES) |
| --- | --- | --- | --- | --- |
| 570 | 120 |  | 2.13 | O[C@@H]1C[C@@H](C(c2ccccc2)c2ccccc2)OC[C@H]1NCc1ccc2[nH]ccc2c1 |
|  |  |  | 10.4 | Oc1ccc(CN[C@@H]2CO[C@H](C(c3ccccc3)c3ccccc3)C[C@H]2O)cc1 |
|  |  |  | 94.4 | Oc1ccc(CN[C@H]2CO[C@@H](C(c3ccccc3)c3ccccc3)C[C@@H]2O)cc1 |
| 399 | 184 |  | 13.2 | O[C@H]1C[C@H](C(c2ccccc2)c2ccccc2)OC[C@@H]1NCc1ccc2[nH]ccc2c1 |
